Data from paper PMC11437748 (Computational and Structural Biotechnology Journal, 2024).
Bridges are numbered along the chain shown (N, C = ends). Where no end group is shown, it is not given here.

Columns and labels:
[1] = tested on: tested Gram-positive bacteria; assay: Geometric mean of MICs and TI, Gram-positive bacteria; format: cell-based; conditions: geometric mean of the MICs against tested Gram-positive bacteria
How it was run: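 Broth dilution against S. aureus NCTC 10788, MRSA NCTC 12493 and E. faecalis NCTC 12697. Overnight cultures subcultured to OD550 0.23 (about 1×10^8 cfu/ml), then diluted to 5×10^5 cfu/ml. Test compound at 1–128 μM, 37 °C, 18 h, growth read at 550 nm. MIC = lowest concentration with no growth. Three independent runs in triplicate. Geometric mean taken across the MICs.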

[2] = tested on: E. coli 13846; assay: Salt sensitivity assay; format: cell-based, Escherichia coli; conditions: three independent repeats
How it was run: (§1)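 MIC/MBC measured in MHB supplemented with salts, including 150 mM NaCl, 2 mM CaCl₂ or 1 mM MgCl₂. Gram-negative cultures subcultured to OD550 0.4, then diluted to 5×10^5 cfu/ml. Test compound 1–128 μM, 37 °C, 18 h, growth at 550 nm. MBC: wells spotted on agar for 18 h at 37 °C; lowest concentration with no colonies. Three independent repeats.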

[3] = Secondary structure analysis by CD spectrometry; format: physicochemical; conditions: for α helix (%) NH4AC: 50 µM peptide in 10 mM NH4AC; for α helix (%) NH4AC / α helix (%) TFE: CD 190 to 260 nm, K2D3 estimate; for α helix (%) TFE: 50 µM peptide in 50 % TFE (v/v, in 10 mM NH4AC)
How it was run: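 CD spectra of test compound (final 50 µM) in 10 mM ammonium acetate, in 50 % TFE (v/v, in 10 mM ammonium acetate), or with LPS O26:B6 (100 µM) in 10 mM ammonium acetate. Scanned 190–260 nm at 100 nm/min, 1 nm bandwidth, 0.5 nm data pitch. Helix content estimated with K2D3.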

[4] = tested on: E. coli plasmid DNA (pBR322); assay: DNA binding assay; set-up: species or system Escherichia coli; conditions: 100 ng plasmid DNA, 37 °C, 1 h, agarose gel electrophoresis
How it was run: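 Gel retardation: test compound (final 1–32 μM) incubated with 100 ng E. coli plasmid DNA at 37 °C for 1 h. Buffer: 1 mM EDTA, 10 mM Tris-HCl pH 8.0, 5 % glucose, 50 μg/ml BSA, 20 mM KCl. Resolved by agarose gel electrophoresis in 1 × TAE. A known DNA-binding peptide at equal concentrations served as control.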

[5] = tested on: three tested E. coli strains; assay: NPN assay, outer membrane permeabilisation; format: cell-based, Escherichia coli; conditions: 1 × MIC, 2 × MIC, 4 × MIC; 37 °C, 2 h
How it was run: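 Log-phase E. coli pelleted at 3000g for 10 min and washed three times in 5 mM HEPES pH 7.2 with 5 mM glucose. Resuspended at 1×10^7 CFU/ml with NPN and test compound at 1×, 2× or 4× MIC. Incubated at 37 °C for 2 h, then fluorescence read at […]. Melittin set 100 % and buffer 0 % permeability. Three independent runs.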

[6] = tested on: E. coli 2340; assay: In vivo antibacterial study, G. mellonella larvae model; set-up: species or system Galleria mellonella; conditions: five days; 10, 20, 40 mg/kg; ten larvae per group
How it was run: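 Galleria mellonella larvae injected in the last right proleg with E. coli suspension (1×10^7 CFU/ml). Test compound given 1 h later at 10, 20 or 40 mg/kg. Larvae kept at 37 °C for five days, survival scored daily, ten larvae per group. Rifampin 20 mg/kg was the positive control and sterile PBS the negative control. Three independent experiments.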

[7] = tested on: E. coli 8739; assay: Salt sensitivity assay; format: cell-based, Escherichia coli; conditions: three independent repeats
How it was run: as §1

[8] = tested on: E. coli 8739, E. coli 13846, and E. coli 2340; assay: Time-killing kinetic assay; format: cell-based, Escherichia coli
How it was run: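 E. coli at 10^6 CFU/ml mixed with test compound at 1×, 2× or 4× MIC. 10 µl aliquots taken into PBS at 0, 5, 10, 20, 30, 60, 90, 120 and 180 min and plated on agar. Colonies counted after 24 h incubation. Three independent sessions, three replicates each.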

[9] = tested on: tested E. coli strains; assay: ONPG assay, inner membrane permeabilisation; format: cell-based, Escherichia coli; conditions: E. coli 8739
How it was run: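 E. coli grown in LB with 2 % lactose to log phase, then pelleted. Incubated with test compound while absorbance at 460 nm was monitored continuously at 37 °C. Untreated cells, melittin and solvent-only groups included. Three independent runs, three replicates each.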

[10] = tested on: E. coli 2340; assay: Salt sensitivity assay; format: cell-based, Escherichia coli; conditions: three independent repeats
How it was run: as §1

FFPKVAGVAAKVLKKFCTISKKC (disulfide 17-23 (inferred)) [des-Ala^16-[Lys^4]brevinin−1pl]
GM G+ [1]: 80.63 µM | MBC ([2]; 4 µM FeCl3 in MHB medium): 8 /8 | MIC ([2]; 4 µM FeCl3 in MHB medium): 8 /8 | MBC ([2]; 6 µM NH4Cl in MHB medium): 8 /8 | MIC ([2]; 6 µM NH4Cl in MHB medium): 8 /8 | MBC ([2]; 8 µM ZnCl2 in MHB medium): 8 /8 | MIC ([2]; 8 µM ZnCl2 in MHB medium): 8 /8 | MBC ([2]; 1 mM MgCl2 in MHB medium): 16 /16 | MIC ([2]; 1 mM MgCl2 in MHB medium): 16 /16 | MBC ([2]; 2 mM CaCl2 in MHB medium): 64 /64 | MIC ([2]; 2 mM CaCl2 in MHB medium): 64 /64 | MBC ([2]; 4.5 mM KCl in MHB medium): 8 /8 | MIC ([2]; 4.5 mM KCl in MHB medium): 8 /8 | MBC ([2]; 150 mM NaCl in MHB medium): 8 | MIC ([2]; 150 mM NaCl in MHB medium): 4 | MBC ([2]; Control, MHB medium): 4 /4 | MIC ([2]; Control, MHB medium): 4 /4 | α helix (%) NH4AC [3]: 31.95% | α helix (%) TFE [3]: 95.28% | α helix content in the presence of LPS ([3]; LPS (O26:B6, 100 µM) in 10 mM NH4AC, CD, K2D3 prediction): 95.44% | concentration of complete retardation of plasmid DNA [4]: 16 µM | outer membrane permeabilisation of the tested E. coli strains [5]: did not induce significant changes | survival rate of infected larvae [6]: 90% | MBC ([7]; 4 µM FeCl3 in MHB medium): 2 /2 | MIC ([7]; 4 µM FeCl3 in MHB medium): 2 /2 | MBC ([7]; 6 µM NH4Cl in MHB medium): 2 /2 | MIC ([7]; 6 µM NH4Cl in MHB medium): 2 /2 | MBC ([7]; 8 µM ZnCl2 in MHB medium): 2 /2 | MIC ([7]; 8 µM ZnCl2 in MHB medium): 2 /2 | MBC ([7]; 1 mM MgCl2 in MHB medium): 32 /32 | MIC ([7]; 1 mM MgCl2 in MHB medium): 32 /32 | MBC ([7]; 2 mM CaCl2 in MHB medium): 8 /8 | MIC ([7]; 2 mM CaCl2 in MHB medium): 8 /8 | MBC ([7]; 4.5 mM KCl in MHB medium): 2 /2 | MIC ([7]; 4.5 mM KCl in MHB medium): 2 /2 | MBC ([7]; 150 mM NaCl in MHB medium): 4 /4 | MIC ([7]; 150 mM NaCl in MHB medium): 4 /4 | MBC ([7]; Control, MHB medium): 2 /2 | MIC ([7]; Control, MHB medium): 2 /2 | bacteria eradication at 4 × MIC ([8]; 4 × MIC): almost immediate bacteria eradication upon contact | time to eradicate all cells ([8]; 10^6 CFU/ml, peptide 1 × MIC to 4 × MIC, sampled 0 to 180 min, colony count): ≤ 10 min | time to completely clear the bacteria ([8]; at their MICs, three types of E. coli): ≤ 1 h | changes in OD values in the ONPG assay (release of cytoplasmic beta-galactosidase) [9]: did not induce obvious changes in OD values | MBC ([10]; 4 µM FeCl3 in MHB medium): 4 /4 | MIC ([10]; 4 µM FeCl3 in MHB medium): 4 /4 | MBC ([10]; 6 µM NH4Cl in MHB medium): 4 /4 | MIC ([10]; 6 µM NH4Cl in MHB medium): 4 /4 | MBC ([10]; 8 µM ZnCl2 in MHB medium): 4 /4 | MIC ([10]; 8 µM ZnCl2 in MHB medium): 4 /4 | MBC ([10]; 1 mM MgCl2 in MHB medium): 8 /8 | MIC ([10]; 1 mM MgCl2 in MHB medium): 8 /8 | MBC ([10]; 2 mM CaCl2 in MHB medium): 16 /16 | MIC ([10]; 2 mM CaCl2 in MHB medium): 16 /16 | MBC ([10]; 4.5 mM KCl in MHB medium): 2 /2 | MIC ([10]; 4.5 mM KCl in MHB medium): 2 /2 | MBC ([10]; 150 mM NaCl in MHB medium): 4 /4 | MIC ([10]; 150 mM NaCl in MHB medium): 4 /4 | MBC ([10]; Control, MHB medium): 4 /4 | MIC ([10]; Control, MHB medium): 4 /4

FFPKVAGVAAKV_KK_FCTISKKC (disulfide) [des-Leu^13, Ala^16-[Lys^4]brevinin−1pl]
GM G+ [1]: 256 µM | α helix (%) NH4AC [3]: 34.65% | α helix (%) TFE [3]: 95.28%
